Assay results of several laboratories.
Lines come from different studies, so protocols differ.
Target: Serine/threonine-protein kinase LATS2 (LATS2, Homo sapiens, UniProt Q9NRM7)
One construct used (Q9NRM7 1-1088): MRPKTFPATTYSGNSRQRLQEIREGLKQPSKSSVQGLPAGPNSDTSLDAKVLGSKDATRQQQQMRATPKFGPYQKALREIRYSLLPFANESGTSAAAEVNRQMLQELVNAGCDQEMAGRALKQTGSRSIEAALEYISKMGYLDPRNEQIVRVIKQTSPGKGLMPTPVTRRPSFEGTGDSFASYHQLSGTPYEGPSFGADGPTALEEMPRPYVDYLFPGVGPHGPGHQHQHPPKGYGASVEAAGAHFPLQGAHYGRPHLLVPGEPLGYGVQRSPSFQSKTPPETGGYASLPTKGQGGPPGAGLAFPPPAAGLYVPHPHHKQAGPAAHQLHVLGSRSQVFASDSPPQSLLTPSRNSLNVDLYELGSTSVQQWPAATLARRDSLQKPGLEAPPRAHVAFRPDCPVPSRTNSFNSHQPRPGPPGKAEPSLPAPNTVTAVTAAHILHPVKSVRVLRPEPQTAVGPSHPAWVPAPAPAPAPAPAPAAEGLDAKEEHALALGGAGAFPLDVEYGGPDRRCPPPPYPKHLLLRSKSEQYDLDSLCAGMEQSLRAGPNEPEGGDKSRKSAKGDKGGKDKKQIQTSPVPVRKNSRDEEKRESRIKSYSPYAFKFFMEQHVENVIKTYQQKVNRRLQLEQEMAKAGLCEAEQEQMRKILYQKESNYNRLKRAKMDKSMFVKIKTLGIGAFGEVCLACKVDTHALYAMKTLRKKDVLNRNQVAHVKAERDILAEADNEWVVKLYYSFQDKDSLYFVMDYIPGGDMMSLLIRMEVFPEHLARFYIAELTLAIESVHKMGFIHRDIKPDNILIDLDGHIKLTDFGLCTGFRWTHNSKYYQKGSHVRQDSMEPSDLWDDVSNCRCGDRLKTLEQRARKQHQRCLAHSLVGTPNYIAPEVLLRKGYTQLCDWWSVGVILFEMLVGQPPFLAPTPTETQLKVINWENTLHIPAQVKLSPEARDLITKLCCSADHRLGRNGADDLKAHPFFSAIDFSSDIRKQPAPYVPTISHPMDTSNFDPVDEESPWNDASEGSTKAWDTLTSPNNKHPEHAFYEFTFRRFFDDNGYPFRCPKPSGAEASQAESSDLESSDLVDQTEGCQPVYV

| Compound | effect on | action | technique | cell line | tested at | endpoint | value |
| --- | --- | --- | --- | --- | --- | --- | --- |
| O=C(Nc1cnn(-c2csc(C(=O)NC3COC3)c2)c1)Nc1c(F)cccc1Cl | enzyme activity | inhibitor |  |  | 5 µM | remaining activity | 104% |
| CCN1CCN(Cc2ccc(NC(=O)c3ccc(C)c(/C=C/c4cnc5[nH]ccc5c4OC)c3)cc2C(F)(F)F)CC1 | target engagement in cells | inhibitor | chemoproteomics | A-375 | 5 µM | inhibition | -21.8% |
| Nc1ncnc2occ(-c3ccc(NC(=O)Nc4cc(C(F)(F)F)ccc4F)cc3)c12 | cell-free assay | inhibitor |  |  | 20 µM | remaining signal | 3.7% |
| Cn1cncc1C1=CN(c2ncnc3[nH]cnc23)CCS1 | enzyme activity | inhibitor | radiometric |  | 50 nM | inhibition | 34.2% |
| Cc1ccc(C(=O)Nc2ccc(CN3CCN(C)CC3)c(C(F)(F)F)c2)cc1C#Cc1cnc2cccnn12 | enzyme activity | inhibitor |  |  | 23.5 nM | remaining activity | 95% |
| Cc1cnn2ncc(-c3ccnc(N(C)C)n3)c2c1 | binding |  |  |  | 1 µM | remaining binding | 84% |
| CC(C)(O)[C@H]1CC[C@H](Nc2ccc3ncc(-c4cccc(C(F)(F)F)c4)n3n2)CC1 | enzyme activity | inhibitor |  |  | 1 µM | remaining activity | 61.4% |
| COc1cc(-c2cc(-c3ccc(N4CCNCC4)cc3)cnc2C)cc(OC)c1OC | enzyme activity | inhibitor |  |  | 1 µM | inhibition | 2% |
| COc1ccc2c(c1)O[C@H](c1ccc(OC)c(OC)c1)C[C@@H]2NC(=O)C1(c2ccc3c(c2)OC(F)(F)O3)CC1 | cell-free assay |  | competition with immobilised ligand |  | 1 µM | remaining binding | 89% |
| O=C(Nc1cnn(-c2csc(C(=O)NC3COC3)c2)c1)Nc1ccccc1Cl | enzyme activity | inhibitor |  |  | 5 µM | remaining activity | 96% |
| O=C(NCc1ncc(C(F)(F)F)cc1Cl)c1ccc2c(c1)C1(CCS(=O)(=O)CC1)[C@H](C1CC1)N2S(=O)(=O)c1ccc(F)cc1 | cell-free assay |  | competition with immobilised ligand |  | 1 µM | remaining binding | 100% |
| Cn1cnc(Br)c1C1=CN(c2ncnc3[nH]cnc23)CCS1 | enzyme activity | inhibitor | radiometric |  | 50 nM | inhibition | 29.1% |
